The results in this text go back to ChEMBL document CHEMBL1146097, “Catalytic site prediction and virtual screening of cytochrome P450 2D6 substrates by consideration of water and rescoring in automated docking” (J Med Chem, 2006).

For orientation: IC50 means the midpoint of a concentration-inhibition curve.

Cytochrome P450 2D6, sequence (P10635 whole entry): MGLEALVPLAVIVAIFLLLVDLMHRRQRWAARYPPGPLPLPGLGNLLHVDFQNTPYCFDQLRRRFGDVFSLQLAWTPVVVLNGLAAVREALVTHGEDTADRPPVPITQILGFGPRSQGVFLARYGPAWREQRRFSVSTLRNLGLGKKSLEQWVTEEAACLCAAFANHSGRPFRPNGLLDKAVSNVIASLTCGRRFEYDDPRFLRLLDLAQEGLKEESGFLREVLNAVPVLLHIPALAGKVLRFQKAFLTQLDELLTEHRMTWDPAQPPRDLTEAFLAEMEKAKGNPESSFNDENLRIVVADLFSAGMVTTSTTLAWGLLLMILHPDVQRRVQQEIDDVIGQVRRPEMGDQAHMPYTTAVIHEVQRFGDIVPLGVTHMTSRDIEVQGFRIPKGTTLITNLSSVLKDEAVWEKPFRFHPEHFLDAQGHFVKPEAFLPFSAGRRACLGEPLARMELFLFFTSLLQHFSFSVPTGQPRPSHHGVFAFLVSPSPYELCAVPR

The experiment deals with Cytochrome P450 2D6 (Homo sapiens, UniProt P10635). Briefly: Inhibition of human CYP2D6 expressed in Escherichia coli JM109. The format is ADME. Summed up:
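IC50 from inhibition of CYP2D6-catalysed MAMC O-demethylation; values are means of at least three independent experiments ± standard deviation.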
Compound `CCC(=O)O/N=C1\c2ccccc2CCc2ncccc21` gave an IC50 of over 400 µM.
`Fc1ccc(C(OCCN2CCC(CCCc3ccccc3)CC2)c2ccc(F)cc2)cc1` registered an IC50 of 1.21 µM.
`Oc1ccccc1/C=N/c1ccccc1` [2-((PHENYLIMINO)METHYL)PHENOL] yielded a concentration for half-maximal inhibition (IC50) of over 1000 µM.
`CCCCCCCCCCCc1cccn1C1c2ccccc2CCc2ccccc21` gave a half-maximal inhibitory concentration (IC50) of 5.8 µM.
In the case of `O=C1c2ccccc2C(O)C1C1c2ccccc2C=Cc2ccccc21` (configuration not stated) it was 60 µM; in that of `C[N+]1(C)C2CCC1CC(OC1c3ccccc3C=Cc3ccccc31)C2` (configuration not stated), 60 µM; in that of `CCC(c1ccccc1)c1c(O)c2ccccc2oc1=O` (configuration not stated) [PHENPROCOUMON], 528 µM.
In the case of `C(=C1c2ccccc2CCc2ccccc21)c1ccccc1` it was over 200 µM; in that of `Cc1ccc2c(c1)C(n1cccc1)c1cccnc1CC2` (configuration not stated), 40 µM; in that of `Cn1ccnc1C(O)C=C(c1ccccc1)c1ccccc1` (configuration not stated), 15 µM.
In the case of `Nc1ccccc1-c1nc(N)c2ccccc2n1`, the IC50 stood at 169 µM.
In turn, `CN(C)CCC1(O)c2ccccc2CCc2ccc3ccccc3c21` (configuration not stated) came in with a half-maximal inhibitory concentration (IC50) of 0.06 µM.
In the case of `COc1ccc2c(c1)[C@]13CCCC[C@@H]1[C@H](C2)N(C)CC3` [DEXTROMETHORPHAN], the half-inhibitory concentration (IC50) came out at 3.4 µM.
Compound `c1ccc(CCNCCC2c3ccccc3Sc3ccccc32)cc1` displayed an IC50 of 0.26 µM.
The compound `CCc1ccccc1C1(Br)C(=O)c2ccccc2C1=O` displayed a half-inhibitory concentration (IC50) of 83 µM.
With `CC1C2C=C(C=C3c4ccccc4CCc4ccccc43)CC1CC2` (configuration not stated) the figure was 0.21 µM.
Compound `CC(Cc1ccccc1)NC1CC2c3ccccc3CCc3cccc1c32` (configuration not stated) had a half-maximal inhibitory concentration (IC50) of 0.15 µM.
